Screening results from PubChem.
In the library only some 2% were active in any assay of this set; here they are far more common.
STEP block: blocks human striatal-enriched tyrosine phosphatase; recombinant STEP, OMFP fluorogenic substrate, fluorescence; inhibition, % at 20 µM; hit rate 0.25% among 360,000; AID 588621;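 active means inhibition at 20 µM, scaled per plate between control wells, above about 37%, limit read from the data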
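Material: STEP (striatal-enriched tyrosine phosphatase) enzyme, cell-free; Compound dosing: 20 µM single dose in 1% DMSO; Technique: fluorescence read at 480 nm ex / 540 nm em; Times: reaction 20 min, ambient temperature; Medium: 50 mM Bis-Tris pH 6.0 with 2.5 mM DTT and 0.005% Tween 20; Also added: OMFP at 25 µM.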
LMPTP inh: LMPTP (human) inhibition; recombinant LMPTP-A, OMFP fluorogenic substrate, fluorescence intensity; inhibition, % at 20 µM; hit rate 0.22% among 360,000; P24666;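 active means compounds that cut the enzyme signal by at least half of the control window in the single-dose screen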
Target sequence (P24666 whole entry, looked up): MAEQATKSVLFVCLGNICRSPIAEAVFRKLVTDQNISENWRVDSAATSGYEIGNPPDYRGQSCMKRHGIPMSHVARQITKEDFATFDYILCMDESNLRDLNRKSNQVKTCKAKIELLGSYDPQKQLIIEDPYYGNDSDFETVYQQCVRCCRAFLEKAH
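Material: LMPTP-A; amount: 0.625 nM enzyme; doses: single 20 µM dose; times: reaction 50 min, room temperature, dark; technique: fluorescence intensity of OMFP turnover product; benchmarks: no-enzyme and uninhibited controls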
DNMT1 inh: DNMT1 (human) enzyme inhibition | P26358 | DNMT1 molecular beacon, Hinp1I cleavage, fluorescence | inhibition (reported as % activation of signal), % at 10 µM | hit rate 0.83% among 360,000; in the data active means inhibition above about 50%
Rpn11 block: inhibitors of human proteasome Rpn11. O00487. human 26S proteasome, Ub4-pepOG fluorescence polarization; 20S core pre-blocked with epoxomicin. inhibition, % at 20 µM. hit rate 0.59% among 360,000;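 active means inhibition at 20 µM, scaled to each plate's controls, above about 33%, limit read from the data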
Target sequence (O00487 whole entry, looked up): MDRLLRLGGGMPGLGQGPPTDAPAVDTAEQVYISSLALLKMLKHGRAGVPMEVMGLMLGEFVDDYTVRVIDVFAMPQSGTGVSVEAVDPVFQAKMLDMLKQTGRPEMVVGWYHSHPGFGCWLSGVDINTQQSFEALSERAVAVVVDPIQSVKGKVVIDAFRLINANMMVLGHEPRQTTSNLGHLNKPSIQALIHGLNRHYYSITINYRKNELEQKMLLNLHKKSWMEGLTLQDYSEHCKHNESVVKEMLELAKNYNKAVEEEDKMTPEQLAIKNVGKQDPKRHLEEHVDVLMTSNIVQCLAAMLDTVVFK
Scp1 inh: Scp-1 (human) phosphatase inhibition | Recombinant Scp1, phosphopeptide, malachite green phosphate absorbance | inhibition, % at 20 µM | hit rate 0.88% among 340,000 | AID 493091;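 active means inhibition above about 50% at 20 µM, limit read from the data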
Target sequence (Q9GZU7 76-261 limits assumed): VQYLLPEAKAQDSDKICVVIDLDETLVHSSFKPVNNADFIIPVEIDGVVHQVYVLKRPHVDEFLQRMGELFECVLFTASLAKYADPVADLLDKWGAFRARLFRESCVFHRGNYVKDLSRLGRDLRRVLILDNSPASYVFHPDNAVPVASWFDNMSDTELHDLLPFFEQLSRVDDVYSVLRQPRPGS
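Material – SCP-1 phosphatase catalytic domain, residues 76-261 · Buffer or medium – Acidic Tris acetate buffer with magnesium and detergent · Also added – Phospho 17-mer peptide substrate · Compound – single 20 µM dose, 1% DMSO · Times – 45 min room-temperature reaction, 5 min colour, 30 min stabiliser · Technique – Phosphate-binding colour reagent, absorbance read at 630 nm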
Scp-1 conf: confirmation of human Scp-1 phosphatase inhibitors. shares compounds with Scp1 inh. hit rate 61% among 2,500. recombinant SCP-1 catalytic domain, phosphate release, malachite green absorbance. inhibition, % at 20 µM
MG interference: interferes with malachite green readout, flagging false Scp-1 hits; shares compounds with Scp1 inh; Colorimetric interference counterscreen, malachite green absorbance 630 nm; apparent inhibition (interference), % at 20 µM; 2,500 tested, under 10 active;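 further: compounds added after enzyme reaction finished so only phosphate colour detection is probed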
Scp1 DSF: validation of human Scp-1 inhibitors by thermal shift binding; shares compounds with Scp1 inh; Recombinant SCP1, Sypro Orange thermal shift Tm; thermal shift relative to vanadate control, % at 40 µM; hit rate 25% among 1,500;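 active means substances whose mean melting-temperature shift, as a percentage of the reference inhibitor's shift, reaches about 5.3%, limit read from the data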
Hits are given with their value; – = inactive; · = no result given; ! = a repeat was not active.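 How the source made its calls, unless noted: active means inhibition of at least 30% at 20 µM; inactive means the rest.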

SMILES	STEP block	LMPTP inh	DNMT1 inh	Rpn11 block	Scp1 inh	Scp-1 conf	MG interference	others
CN(CCc1ccccc1)C(=O)c1[nH]c(C(F)(F)F)nc1-c1ccccc1	–	–	–	–	·	·	·
COc1ccc(CN2C(=O)CCC2(C)c2nnnn2-c2ccc3c(c2)OCCO3)cc1 (stereo unspecified)	·	–	·	·	·	·	·
O=C(Nc1ccc(C(O)c2ccccc2)cc1)[C@@H]1O[C@H](CO)[C@@H](O)[C@H]1O (stereo partly specified)	–	–	–	–	·	·	·
COc1ccc(-c2csc(Nc3ccc(S(N)(=O)=O)cc3)n2)cc1	–	–	–	–	–	·	·
CC(C)C1C(=O)N(Cc2cn(CCC3OCCCO3)nn2)CCS(=O)(=O)N1Cc1ccc(-c2ccc(Cl)c(Cl)c2)cc1 (stereo unspecified)	–	–	–	–	·	·	·
COc1cc(/C=N/NC(=O)c2ccncc2)ccc1OCCN1CCCCC1	–	–	–	–	–	·	·
CCN(CC)S(=O)(=O)c1cc(NC(=O)C2CC(=O)N(Cc3ccccc3)C2)ccc1Cl (stereo unspecified)	–	–	–	–	–	–	–
Cc1ccc2nc(Nc3nc(-c4ccccc4)cc(=O)[nH]3)nc(C)c2c1	–	–	–	–	–	·	·
CC(C)NC(=O)c1cc(C2CCCCN2C(=O)OCCF)on1 (stereo unspecified)	–	–	–	–	·	·	·
Cc1cccc(NC(=O)CSc2nc3[nH]c(=O)cc(O)c3s2)c1	–	–	–	–	61	37	–	Scp1 DSF=14
COc1ccc(NC(=O)N(C)C[C@H]2Oc3ccc(NC(=O)Nc4ccc(C(F)(F)F)cc4)cc3C(=O)N([C@H](C)CO)C[C@@H]2C)cc1	–	–	–	–	50	–	–
CCOc1ccccc1C(=O)N(C)Cc1cc2cc(OC)ccc2[nH]c1=O	–	–	–	–	51	–	–
COC(=O)c1sccc1NC(=O)c1cc(OC)cc(OC)c1	–	–	–	–	–	·	·
CC(=N/O)/C(C)=N\NC(=O)c1ccccn1	–	–	–	–	–	·	·
COC(=O)c1ccc(CNC(=O)Cn2cnc3c(OCc4ccccc4)ncnc32)cc1	–	–	–	–	–	·	·
CC1(C(=O)NCc2ccccc2)CN(S(C)(=O)=O)CC(=O)N1CCc1ccccc1F (stereo unspecified)	·	–	·	·	·	·	·
O=C1CCCC(O)=C1N=Nc1ccc2c(c1)OCO2	–	–	–	–	–	·	·
C[N+]1=C(/C=C/Nc2ccccc2Cl)C(C)(C)c2ccccc21	–	–	–	–	99	79	–	Scp1 DSF=–
Cc1csc(=O)n1CCC(=O)OCC(=O)NCc1ccc(Cl)cc1Cl	–	–	–	–	–	·	·
Cc1c(C(=O)O)sc2nc(/C=C/c3cccc(F)c3)[nH]c(=O)c12	–	–	–	–	81	–	–
CC(=O)c1sc(NC(=O)C2CC(=O)N(Cc3ccccc3)C2)nc1-c1ccccc1 (stereo unspecified)	–	–	–	–	–	–	–
CCOc1ccccc1-c1nc(-c2cc3ccc(C)cc3[nH]c2=O)no1	–	–	–	–	57	39	–	Scp1 DSF=–
COc1ccccc1-n1c(SCC(=O)N2CCCCC2)nc2cccnc21	–	–	–	–	95	–	–
CCOc1cc(C(=O)NCCCNC(=O)c2cc(OCC)c(OCC)c(OCC)c2)cc(OCC)c1OCC	–	–	–	–	–	·	·
C#CCOCCOCCOCCNc1nc(N2CCN(C(=O)CCCCCCCCCCNC(=O)[C@H]([C@@H](C)CC)n3cc(CCCCCN)nn3)CC2)nc(N2CCN(C(=O)CCCCCCCCCCNC(=O)[C@H](CO)n3cc(CCCCCN)nn3)CC2)n1	–	–	–	–	–	·	·
SMILES	STEP block	LMPTP inh	DNMT1 inh	Rpn11 block	Scp1 inh	Scp-1 conf	MG interference	others
Cc1ccc(NC(=O)CS(=O)CC(=O)Nc2ccc(N3CCOCC3)cc2)cc1Cl (stereo unspecified)	–	–	–	–	96.9	69.7	–	Scp1 DSF=–
CCN1C(=NCC2CC2)N[C@@H](c2cccc(C(F)(F)F)c2)C(C(=O)OC)=C1C	–	–	–	–	50	–	–
O=C(CN1C(=O)N/C(=C\c2ccccc2OCc2ccc(C(=O)O)cc2)C1=O)Nc1ccccc1F	–	–	–	–	50	78	–	Scp1 DSF=–
COc1ccc([C@H]2C[C@@H](O)[C@H](n3cc(COC(=O)c4ccccc4)nn3)CN2CC2CCCCC2)cc1	–	–	–	–	·	·	·
C[C@H]1CN([C@@H](C)CO)S(=O)(=O)c2ccc(Br)cc2O[C@H]1CN(C)C(=O)c1cccnc1	–	–	–	–	·	·	·
Cc1ccccc1Cn1cc(NS(=O)(=O)c2cn(C)nc2C)cn1	–	–	–	–	–	·	·
O=C1OC(c2ccc3c(c2)OCO3)=N/C1=C\c1ccc(C(=O)O)cc1	–	–	–	–	88.5	68.9	–	Scp1 DSF=6.3
O=C(O)c1ccc(/C=C/c2nc3ccccc3c(=O)[nH]2)cc1	–	–	–	–	–	·	·
O=C1c2cccc3c(N4CCCCC4)ccc(c23)C(=O)N1c1ccccn1	–	–	–	–	–	·	·
CC#CC#Cc1cccc(=O)o1	–	–	56	–	54	42	–	Scp1 DSF=–
CCc1nnc(NC(=O)CC(C)c2ccccc2)s1 (stereo unspecified)	–	–	–	–	58	–	–
CN(C)c1cc(-c2ccc(Cl)cc2)oc(=O)c1Cl	–	–	–	–	–	·	·
N#CC1(NC(=O)CSc2nnc(Nc3ccccc3F)s2)CCCC1	–	–	–	–	–	·	·
O=C(CSc1ccc2nnc(-c3ccccc3)n2n1)NCc1ccco1	–	–	–	–	55	–	–
CCOc1cc(/C=C2\SC(=O)N(CC(=O)Nc3ccccc3F)C2=O)cc([N+](=O)[O-])c1O	–	–	–	–	85	62	–	Scp1 DSF=21
CSC12CCCN(CCC(C(C)(C)C)C1)C2=O (stereo unspecified)	·	–	·	·	·	·	·
COCCNC(=O)C(=O)NCC1OCCN1S(=O)(=O)c1ccc(F)cc1 (stereo unspecified)	–	–	–	–	–	·	·
CCCNC(=O)c1cc(C2CCCN(S(=O)(=O)c3cccs3)C2)on1 (stereo unspecified)	–	–	–	–	·	·	·
CCOC(=O)c1ccc2c(c1)N(C)C(=O)c1ccccc1S2	–	–	–	–	52.8	–	–
CC(C)CNc1ncnc2c1ncn2[C@H]1CN(Cc2cccs2)C[C@@H](CO)O1	–	–	–	–	·	·	·
O=C(CSc1nc2ccccc2[nH]1)N1CCCCC1	–	–	–	–	–	·	·
CC(=O)NS(=O)(=O)c1ccc2sc(C)nc2c1	–	–	–	–	–	·	·
CCCc1nc2ccccc2c(C(=O)OCC(=O)N2CCc3ccccc32)c1CC	–	–	–	–	–	·	·
